Laboratory results from ChEMBL document CHEMBL5705905, “Pharmacological targeting of kinases MST1 and MST2 augments tissue repair and regeneration” (Sci Transl Med, 2016).
Active and inactive are the calls of the source. No cut-off for these calls is given here.

How the values were obtained:
[1] = biological target: Bone morphogenetic protein receptor type-2 (Homo sapiens) (UniProt Q13873); experiment: Inhibition of BMPR2 (unknown origin) assessed as remaining activity at 1 uM by Kinome scan method relative to control
In short: (§1)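 Active-site-dependent competition-binding (KINOMEscan) panel of 468 kinases, test compound at 1 μM (from a 10 mM DMSO stock). Read-out is ctrl% = (test signal − positive control signal)/(negative control signal − positive control signal) × 100. DMSO is the negative control (100%) and a control compound is the positive control (0%). Lower ctrl% means tighter binding.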

[2] = biological target: Serine/threonine-protein kinase SIK3 (Homo sapiens) (UniProt Q9Y2K2); experiment: Inhibition of QSK (unknown origin) assessed as remaining activity at 1 uM by Kinome scan method relative to control
[3] = biological target: Tyrosine-protein kinase receptor UFO (Homo sapiens) (UniProt P30530); experiment: Inhibition of AXL (unknown origin) assessed as remaining activity at 1 uM by Kinome scan method relative to control; in short: as §1
[4] = biological target: Serine/threonine-protein kinase 3 (Homo sapiens) (UniProt Q13188); conditions: dose 100.0 µM
[5] = biological target: Serine/threonine-protein kinase 36 (Homo sapiens) (UniProt Q9NRP7); experiment: Inhibition of STK36 (unknown origin) assessed as remaining activity at 1 uM by Kinome scan method relative to control
Mus musculus = experiment: Protection against APAP induced liver injury in mouse assessed as decrease in ALT level at 1 mg/kg, ip administered at 2.5 hrs in the presence of NAC; assay type: functional, organism-based; conditions: Serum
Aurora kinase B = Aurora kinase B (Homo sapiens, UniProt Q96GD4); experiment: Binding affinity to AURKB (unknown origin) assessed as dissociation constant
[6] = biological target: Phosphatidylinositol 4-phosphate 5-kinase type-1 gamma (Homo sapiens, UniProt O60331); experiment: Binding affinity to PIP5K1C (unknown origin) assessed as dissociation constant
[7] = test system: Tyrosine-protein kinase ABL1 (Homo sapiens), P00519 [T315I]; experiment: Inhibition of ABL1 T315I mutant (unknown origin) assessed as remaining activity at 1 uM by Kinome scan method relative to control; in short: as §1
[8] = biological target: Tyrosine-protein kinase Srms (Homo sapiens) (UniProt Q9H3Y6); experiment: Inhibition of SRMS (unknown origin) assessed as remaining activity at 1 uM by Kinome scan method relative to control
[9] = biological target: Platelet-derived growth factor receptor beta (Homo sapiens) (UniProt P09619); experiment: Inhibition of PDGFRbeta (unknown origin) assessed as remaining activity at 1 uM by Kinome scan method relative to control
[10] = biological target: Serine/threonine-protein kinase pim-2 (Homo sapiens) (UniProt Q9P1W9); experiment: Inhibition of PIM2 (unknown origin) assessed as remaining activity at 1 uM by Kinome scan method relative to control
[11] = biological target: Mitogen-activated protein kinase kinase kinase 6 (Homo sapiens) (UniProt O95382); experiment: Inhibition of ASK2 (unknown origin) assessed as remaining activity at 1 uM by Kinome scan method relative to control; in short: as §1
[12] = test system: Receptor-type tyrosine-protein kinase FLT3 (Homo sapiens), P36888 [UNDEFINED MUTATION]; experiment: Inhibition of FLT3 […]/D835V mutant (unknown origin) assessed as remaining activity at 1 uM by Kinome scan method relative to control
[13] = biological target: MAP kinase-interacting serine/threonine-protein kinase 2 (Homo sapiens) (UniProt Q9HBH9); experiment: Inhibition of MKNK2 (unknown origin) assessed as remaining activity at 1 uM by Kinome scan method relative to control
[14] = biological target: Tyrosine-protein kinase ABL1 (Homo sapiens, UniProt P00519, M351T); experiment: Inhibition of phosphorylated ABL1 M351T mutant (unknown origin) in presence of ATP by enzymatic assay
[15] = biological target: Myosin light chain kinase family member 4 (Homo sapiens) (UniProt Q86YV6); experiment: Inhibition of MYLK4 (unknown origin) assessed as remaining activity at 1 uM by Kinome scan method relative to control
In short: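 KINOMEscan active-site competition binding assay at 1 μM against 468 kinases. Ctrl% = (test − positive control)/(negative control DMSO − positive control) × 100; lower values mean tighter binding.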

[16] = biological target: T1, Serine/threonine-protein kinase 4 (Homo sapiens, UniProt Q13043); experiment: Inhibition of recombinant His-tagged full-length MST1 (unknown origin) expressing in Escherichia coli assessed as MOB1a phosphorylation level incubated for 30 min in the presence of 10 uM ATP by immunoblot analysis
T1 sequence (Q13043 whole entry): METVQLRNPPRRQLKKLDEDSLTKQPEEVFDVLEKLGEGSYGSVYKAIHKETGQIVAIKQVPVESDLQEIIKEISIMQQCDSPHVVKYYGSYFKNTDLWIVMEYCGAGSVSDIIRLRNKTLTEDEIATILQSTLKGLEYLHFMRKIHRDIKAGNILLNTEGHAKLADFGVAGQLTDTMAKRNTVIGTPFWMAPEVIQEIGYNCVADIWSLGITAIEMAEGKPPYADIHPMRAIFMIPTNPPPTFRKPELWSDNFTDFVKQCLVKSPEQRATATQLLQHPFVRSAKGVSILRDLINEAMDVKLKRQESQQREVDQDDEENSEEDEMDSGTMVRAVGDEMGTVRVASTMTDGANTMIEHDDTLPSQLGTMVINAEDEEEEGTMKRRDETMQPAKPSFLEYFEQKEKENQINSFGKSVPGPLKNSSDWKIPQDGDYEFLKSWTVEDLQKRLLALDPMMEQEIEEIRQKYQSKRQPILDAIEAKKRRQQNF

[17] = test system: Epidermal growth factor receptor (Homo sapiens), P00533 [G719C]; experiment: Inhibition of EGFR G719C mutant (unknown origin) assessed as remaining activity at 1 uM by Kinome scan method relative to control
[18] = biological target: Homeodomain-interacting protein kinase 4 (Homo sapiens) (UniProt Q8NE63); experiment: Inhibition of HIPK4 (unknown origin) assessed as remaining activity at 1 uM by Kinome scan method relative to control
[19] = biological target: Death-associated protein kinase 3 (Homo sapiens) (UniProt O43293); experiment: Inhibition of DAPK3 (unknown origin) assessed as remaining activity at 1 uM by Kinome scan method relative to control
In short: (§2)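 Active-site-dependent competition-binding profiling (KINOMEscan) at 1 μM against a 468-kinase panel; compound supplied from a 10 mM DMSO stock. Read-out is ctrl% = (test signal − positive control signal)/(negative control signal − positive control signal) × 100. DMSO is the negative control (100%) and a control compound the positive control (0%). Lower ctrl% means tighter binding.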

[20] = biological target: Serine/threonine-protein kinase Nek5 (Homo sapiens) (UniProt Q6P3R8); experiment: Inhibition of NEK5 (unknown origin) assessed as remaining activity at 1 uM by Kinome scan method relative to control
[21] = test system: Phosphatidylinositol 4,5-bisphosphate 3-kinase catalytic subunit alpha isoform (Homo sapiens), P42336 [I800L]; experiment: Inhibition of PIK3CA I800L mutant (unknown origin) assessed as remaining activity at 1 uM by Kinome scan method relative to control
[22] = biological target: Cyclin-dependent kinase-like 1 (Homo sapiens) (UniProt Q00532); experiment: Inhibition of CDKL1 (unknown origin) assessed as remaining activity at 1 uM by Kinome scan method relative to control; in short: as §2

Serine/threonine-protein kinase SIK3 (Homo sapiens), sequence (Q9Y2K2 whole entry, looked up): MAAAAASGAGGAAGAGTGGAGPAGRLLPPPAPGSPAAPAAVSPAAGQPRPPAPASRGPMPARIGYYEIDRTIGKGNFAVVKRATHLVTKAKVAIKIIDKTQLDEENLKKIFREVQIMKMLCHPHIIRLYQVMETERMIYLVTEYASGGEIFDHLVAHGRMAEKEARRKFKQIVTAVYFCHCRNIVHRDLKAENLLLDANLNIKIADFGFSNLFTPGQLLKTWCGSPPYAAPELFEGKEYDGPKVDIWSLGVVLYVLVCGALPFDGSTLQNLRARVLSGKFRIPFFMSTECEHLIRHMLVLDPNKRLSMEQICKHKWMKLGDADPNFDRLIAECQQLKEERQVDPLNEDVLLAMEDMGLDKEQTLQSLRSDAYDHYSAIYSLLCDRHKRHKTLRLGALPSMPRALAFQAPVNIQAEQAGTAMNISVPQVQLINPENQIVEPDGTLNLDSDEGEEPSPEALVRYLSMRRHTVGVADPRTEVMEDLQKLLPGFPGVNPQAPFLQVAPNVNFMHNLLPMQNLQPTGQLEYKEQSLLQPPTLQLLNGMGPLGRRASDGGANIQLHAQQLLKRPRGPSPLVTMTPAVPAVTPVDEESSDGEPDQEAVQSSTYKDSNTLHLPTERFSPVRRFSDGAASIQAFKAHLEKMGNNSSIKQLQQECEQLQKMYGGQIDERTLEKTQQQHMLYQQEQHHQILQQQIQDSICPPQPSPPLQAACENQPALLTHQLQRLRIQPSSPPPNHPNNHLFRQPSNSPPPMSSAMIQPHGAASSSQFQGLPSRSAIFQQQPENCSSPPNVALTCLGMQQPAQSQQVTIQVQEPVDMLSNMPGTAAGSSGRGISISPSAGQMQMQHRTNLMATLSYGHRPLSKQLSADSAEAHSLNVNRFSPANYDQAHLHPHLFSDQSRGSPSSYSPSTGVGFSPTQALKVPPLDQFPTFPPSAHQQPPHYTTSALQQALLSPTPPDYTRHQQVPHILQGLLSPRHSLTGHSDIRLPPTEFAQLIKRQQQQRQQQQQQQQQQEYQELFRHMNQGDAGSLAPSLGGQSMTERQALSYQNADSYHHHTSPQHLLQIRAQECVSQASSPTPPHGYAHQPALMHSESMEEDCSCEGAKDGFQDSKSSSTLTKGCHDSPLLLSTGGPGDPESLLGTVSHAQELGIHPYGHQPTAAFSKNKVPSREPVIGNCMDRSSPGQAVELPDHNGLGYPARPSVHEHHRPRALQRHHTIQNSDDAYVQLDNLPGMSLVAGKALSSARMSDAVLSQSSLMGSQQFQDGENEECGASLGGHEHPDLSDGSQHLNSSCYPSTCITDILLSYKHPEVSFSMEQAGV
Aurora kinase B, sequence (Q96GD4 whole entry): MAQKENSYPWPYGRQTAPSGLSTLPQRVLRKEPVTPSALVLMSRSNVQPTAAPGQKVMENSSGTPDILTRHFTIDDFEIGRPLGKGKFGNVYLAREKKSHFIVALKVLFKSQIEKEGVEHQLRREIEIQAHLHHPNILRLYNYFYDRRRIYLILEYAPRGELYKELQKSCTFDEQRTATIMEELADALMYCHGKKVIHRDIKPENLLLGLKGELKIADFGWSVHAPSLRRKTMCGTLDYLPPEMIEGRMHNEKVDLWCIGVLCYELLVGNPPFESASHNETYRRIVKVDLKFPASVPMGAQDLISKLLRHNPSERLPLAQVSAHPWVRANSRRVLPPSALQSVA
Tyrosine-protein kinase receptor UFO (Homo sapiens), sequence (P30530 whole entry): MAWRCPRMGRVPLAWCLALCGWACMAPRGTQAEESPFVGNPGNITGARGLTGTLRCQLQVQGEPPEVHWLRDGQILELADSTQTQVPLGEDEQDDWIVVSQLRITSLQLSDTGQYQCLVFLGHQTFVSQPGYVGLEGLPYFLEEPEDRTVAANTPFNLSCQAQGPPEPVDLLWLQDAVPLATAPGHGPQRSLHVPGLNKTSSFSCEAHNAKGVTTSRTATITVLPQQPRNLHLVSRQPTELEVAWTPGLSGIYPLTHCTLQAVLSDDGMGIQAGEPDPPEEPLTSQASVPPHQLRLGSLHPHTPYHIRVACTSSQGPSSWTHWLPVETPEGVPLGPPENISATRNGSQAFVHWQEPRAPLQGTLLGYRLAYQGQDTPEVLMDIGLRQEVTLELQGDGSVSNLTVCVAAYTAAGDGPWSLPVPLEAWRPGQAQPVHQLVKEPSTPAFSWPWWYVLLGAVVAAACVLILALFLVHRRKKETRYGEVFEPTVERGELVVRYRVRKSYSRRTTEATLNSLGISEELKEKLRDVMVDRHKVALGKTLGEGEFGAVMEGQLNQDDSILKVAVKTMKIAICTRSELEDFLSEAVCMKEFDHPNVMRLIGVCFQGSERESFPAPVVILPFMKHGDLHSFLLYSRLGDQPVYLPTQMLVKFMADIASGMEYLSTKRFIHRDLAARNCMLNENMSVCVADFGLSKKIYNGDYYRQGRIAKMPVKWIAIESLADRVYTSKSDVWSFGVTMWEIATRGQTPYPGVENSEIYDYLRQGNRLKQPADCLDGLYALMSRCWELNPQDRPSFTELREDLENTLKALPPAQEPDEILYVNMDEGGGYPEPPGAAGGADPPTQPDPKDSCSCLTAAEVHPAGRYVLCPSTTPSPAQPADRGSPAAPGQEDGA
Death-associated protein kinase 3 (Homo sapiens), sequence (O43293 whole entry, looked up): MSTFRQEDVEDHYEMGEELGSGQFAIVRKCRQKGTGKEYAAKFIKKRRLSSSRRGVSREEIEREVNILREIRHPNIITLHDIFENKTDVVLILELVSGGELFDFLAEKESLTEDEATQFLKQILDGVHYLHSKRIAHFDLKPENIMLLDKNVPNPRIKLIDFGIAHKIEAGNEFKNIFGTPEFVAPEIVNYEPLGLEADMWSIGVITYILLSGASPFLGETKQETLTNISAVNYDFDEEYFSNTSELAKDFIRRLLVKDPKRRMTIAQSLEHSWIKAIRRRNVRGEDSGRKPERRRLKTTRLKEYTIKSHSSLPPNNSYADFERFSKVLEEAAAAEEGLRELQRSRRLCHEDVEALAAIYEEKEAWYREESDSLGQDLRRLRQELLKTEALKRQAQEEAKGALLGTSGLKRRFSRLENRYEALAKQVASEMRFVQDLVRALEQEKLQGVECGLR
Serine/threonine-protein kinase pim-2 (Homo sapiens), sequence (Q9P1W9 whole entry, looked up): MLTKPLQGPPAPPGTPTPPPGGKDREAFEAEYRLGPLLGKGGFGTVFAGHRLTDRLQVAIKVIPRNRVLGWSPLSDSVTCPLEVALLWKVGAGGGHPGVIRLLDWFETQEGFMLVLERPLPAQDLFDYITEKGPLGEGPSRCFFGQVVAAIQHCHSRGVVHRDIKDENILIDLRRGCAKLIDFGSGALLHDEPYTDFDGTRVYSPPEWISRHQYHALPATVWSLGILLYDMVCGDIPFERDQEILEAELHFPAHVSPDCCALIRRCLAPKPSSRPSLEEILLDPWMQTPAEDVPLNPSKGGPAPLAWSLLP
Bone morphogenetic protein receptor type-2 (Homo sapiens), sequence (Q13873 whole entry): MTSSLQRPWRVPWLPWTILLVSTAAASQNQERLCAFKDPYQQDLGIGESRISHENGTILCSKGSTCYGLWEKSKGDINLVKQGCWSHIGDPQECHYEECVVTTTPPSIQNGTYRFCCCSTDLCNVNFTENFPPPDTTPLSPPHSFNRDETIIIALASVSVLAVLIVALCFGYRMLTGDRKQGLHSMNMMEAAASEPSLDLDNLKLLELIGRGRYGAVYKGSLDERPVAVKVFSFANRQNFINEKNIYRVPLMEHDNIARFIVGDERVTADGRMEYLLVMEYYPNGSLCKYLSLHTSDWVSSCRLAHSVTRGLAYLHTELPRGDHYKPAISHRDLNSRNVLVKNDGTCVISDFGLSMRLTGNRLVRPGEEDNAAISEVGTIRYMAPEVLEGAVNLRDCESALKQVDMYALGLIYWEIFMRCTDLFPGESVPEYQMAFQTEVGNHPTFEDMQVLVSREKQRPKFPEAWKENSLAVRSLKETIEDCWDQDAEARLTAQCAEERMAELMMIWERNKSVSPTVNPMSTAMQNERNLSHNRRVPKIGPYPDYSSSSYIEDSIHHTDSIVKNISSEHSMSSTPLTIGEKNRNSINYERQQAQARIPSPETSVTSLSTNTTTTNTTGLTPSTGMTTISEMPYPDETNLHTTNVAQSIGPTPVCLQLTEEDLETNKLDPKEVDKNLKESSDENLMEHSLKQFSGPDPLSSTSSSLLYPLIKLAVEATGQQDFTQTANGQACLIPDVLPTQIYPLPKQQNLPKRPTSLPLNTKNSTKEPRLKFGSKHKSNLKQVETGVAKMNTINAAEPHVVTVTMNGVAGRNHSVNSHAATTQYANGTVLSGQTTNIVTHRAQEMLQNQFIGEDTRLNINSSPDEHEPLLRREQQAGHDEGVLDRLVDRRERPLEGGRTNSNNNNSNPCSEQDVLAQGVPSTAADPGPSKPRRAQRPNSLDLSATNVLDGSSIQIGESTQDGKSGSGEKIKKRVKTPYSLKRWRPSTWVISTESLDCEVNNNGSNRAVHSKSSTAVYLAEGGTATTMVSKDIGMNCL
Phosphatidylinositol 4-phosphate 5-kinase type-1 gamma, sequence (O60331 whole entry): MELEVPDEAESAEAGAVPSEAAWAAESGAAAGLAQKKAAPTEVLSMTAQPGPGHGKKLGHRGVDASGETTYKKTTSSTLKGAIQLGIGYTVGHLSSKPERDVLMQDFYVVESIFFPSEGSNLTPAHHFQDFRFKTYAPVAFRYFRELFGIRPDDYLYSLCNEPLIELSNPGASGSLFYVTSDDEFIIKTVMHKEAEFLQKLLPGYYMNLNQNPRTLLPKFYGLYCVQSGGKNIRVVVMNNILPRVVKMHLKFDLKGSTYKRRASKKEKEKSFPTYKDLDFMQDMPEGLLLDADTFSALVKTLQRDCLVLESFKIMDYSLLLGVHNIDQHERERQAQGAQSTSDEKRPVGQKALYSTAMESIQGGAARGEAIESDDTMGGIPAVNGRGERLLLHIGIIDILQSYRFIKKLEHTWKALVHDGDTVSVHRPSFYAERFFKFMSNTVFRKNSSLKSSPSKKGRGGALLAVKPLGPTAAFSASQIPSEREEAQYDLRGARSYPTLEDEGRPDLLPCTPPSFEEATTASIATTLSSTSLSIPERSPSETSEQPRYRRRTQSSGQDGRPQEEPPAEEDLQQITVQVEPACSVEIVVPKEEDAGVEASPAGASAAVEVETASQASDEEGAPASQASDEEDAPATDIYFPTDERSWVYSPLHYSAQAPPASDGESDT

## CN1C(=O)c2sccc2N(C)c2nc(Nc3ccc(S(N)(=O)=O)cc3)ncc21
[1]
  Activity: 100%
[2]
  Activity: 87%
[3]
  Activity: 86%
[4]
  Tm: 62 °C
[5]
  Activity: 100%
Mus musculus
  Activity: Active
Aurora kinase B
  Kd: 0.04 µM
[6]
  Kd: 0.077 µM
[7]
  Activity: 15%
[8]
  Activity: 100%
[9]
  Activity: 90%
[10]
  Activity: 100%
[11]
  Activity: 84%
[12]
  Activity: 27%
[13]
  Activity: 59%
[14]
  IC50: 0.0176 µM
[15]
  Activity: 89%
[16]
  IC50: 0.164 µM
[17]
  Activity: 78%
[18]
  Activity: 94%
[19]
  Activity: 94%
[20]
  Activity: 97%
[21]
  Activity: 23%
[22]
  Activity: 100%
